Experimental data taken from ChEMBL document CHEMBL2163271, “Antitumor agents 295. E-ring hydroxylated antofine and cryptopleurine analogues as antiproliferative agents: design, synthesis, and mechanistic studies” (J Med Chem, 2012).
Activity calls are given as the source filed them. The calls are words filed in the database; no cut-off is given here.

System: A549
Experiment: Downregulation of cAMP dependent PKA cat mRNA expression in human A549 cells by microarray analysis relative to control
Assay type: functional
Details: not given
In short: (§1)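 Gene expression profiling of treated versus untreated A549 cells, with pathways analysed in the MetaCore database.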

Row | SMILES | fold change (FC)
1 | COc1ccc2c3c(c4cc(OC)c(OC)cc4c2c1)C[C@H]1C[C@H](O)CCN1C3 | <10

System: A549
Experiment: Downregulation of FBXW mRNA expression in human A549 cells by microarray analysis relative to control
Assay type: functional
Details: not given
In short: as §1

Row | SMILES | fold change (FC)
2 | COc1ccc2c3c(c4cc(OC)c(OC)cc4c2c1)C[C@H]1C[C@H](O)CCN1C3 | <10

System: not listed separately
Experiment: Cytotoxicity against human PC9IR cells assessed as cell viability after 48 hrs by SRB assay
Assay type: functional, cell-based
Details: not given
In short: (§2)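 Human NSCLC lines (CL1-0, CL1-5, PC9, PC9IR) exposed to increasing compound concentrations for 48 h. Growth read by sulforhodamine B (SRB) staining, with IC50 in nM taken from the dose-response.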

Row | SMILES | IC50 [nM]
3 | COc1ccc2c3c(c4cc(OC)c(OC)cc4c2c1)C[C@H]1C[C@H](O)CCN1C3 | 43.2

System: A549
Experiment: Downregulation of SAP18 mRNA expression in human A549 cells by microarray analysis relative to control
Assay type: functional
Details: not given
In short: as §1

Row | SMILES | fold change (FC)
4 | COc1ccc2c3c(c4cc(OC)c(OC)cc4c2c1)C[C@H]1C[C@H](O)CCN1C3 | <10

System: PC-9
Experiment: Cytotoxicity against human PC9 cells assessed as cell viability after 48 hrs by SRB assay
Assay type: functional, cell-based
Details: PC-9, 48 h
In short: as §2

Row | SMILES | IC50 [nM]
5 | COc1ccc2c3c(c4cc(OC)c(OC)cc4c2c1)C[C@H]1C[C@H](O)CCN1C3 | 8.2

System: not listed separately
Experiment: Cytotoxicity against human CL1-0 cells assessed as cell viability after 48 hrs by SRB assay
Assay type: functional, cell-based
Details: CL1-0, 48 h
In short: as §2

Row | SMILES | IC50 [nM]
6 | COc1ccc2c3c(c4cc(OC)c(OC)cc4c2c1)C[C@H]1C[C@H](O)CCN1C3 | 58.4

System: A549
Experiment: Downregulation of myosin 5b mRNA expression in human A549 cells by microarray analysis relative to control
Assay type: functional
Details: not given
In short: as §1

Row | SMILES | fold change (FC)
7 | COc1ccc2c3c(c4cc(OC)c(OC)cc4c2c1)C[C@H]1C[C@H](O)CCN1C3 | <10

System: A549
Experiment: Downregulation of DYRK2 mRNA expression in human A549 cells by microarray analysis relative to control
Assay type: functional
Details: not given
In short: as §1

Row | SMILES | fold change (FC)
8 | COc1ccc2c3c(c4cc(OC)c(OC)cc4c2c1)C[C@H]1C[C@H](O)CCN1C3 | <10

System: A549
Experiment: Cytotoxicity against human A549 cells assessed as cell viability after 48 hrs by SRB assay
Assay type: functional, cell-based
Details: A549, 48 h

Row | SMILES | IC50 [nM]
9 | COc1ccc2c3c(c4cc(OC)c(OC)cc4c2c1)C[C@H]1C[C@H](O)CCN1C3 | 9

System: A549
Experiment: Downregulation of cyclin D protein expression in human A549 cells at 3.6 to 100 nM after 48 hrs by Western blot analysis
Assay type: functional, cell-based
Details: not given

Row | SMILES | Activity
10 | COc1ccc2c3c(c4cc(OC)c(OC)cc4c2c1)C[C@H]1C[C@H](O)CCN1C3 | Active

System: A549
Experiment: Downregulation of Eps 15 mRNA expression in human A549 cells by microarray analysis relative to control
Assay type: functional
Details: not given
In short: as §1

Row | SMILES | fold change (FC)
11 | COc1ccc2c3c(c4cc(OC)c(OC)cc4c2c1)C[C@H]1C[C@H](O)CCN1C3 | <10

System: A549
Experiment: Downregulation of casein kinase 1 mRNA expression in human A549 cells by microarray analysis relative to control
Assay type: functional
Details: not given
In short: as §1

Row | SMILES | fold change (FC)
12 | COc1ccc2c3c(c4cc(OC)c(OC)cc4c2c1)C[C@H]1C[C@H](O)CCN1C3 | <10

System: A549
Experiment: Downregulation of collagen 4 mRNA expression in human A549 cells by microarray analysis relative to control
Assay type: functional
Details: not given
In short: as §1

Row | SMILES | fold change (FC)
13 | COc1ccc2c3c(c4cc(OC)c(OC)cc4c2c1)C[C@H]1C[C@H](O)CCN1C3 | <10

System: A549
Experiment: Downregulation of HSP90 protein expression in human A549 cells at 3.6 to 100 nM after 48 hrs by Western blot analysis
Assay type: functional, cell-based
Details: not given
In short: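 A549 cells treated with graded compound concentrations for 48 h. Whole-cell extracts were immunoblotted with antibody against HSP90.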

Row | SMILES | Activity
14 | COc1ccc2c3c(c4cc(OC)c(OC)cc4c2c1)C[C@H]1C[C@H](O)CCN1C3 | Active

System: A549
Experiment: Downregulation of FRS2 mRNA expression in human A549 cells by microarray analysis relative to control
Assay type: functional
Details: not given
In short: as §1

Row | SMILES | fold change (FC)
15 | COc1ccc2c3c(c4cc(OC)c(OC)cc4c2c1)C[C@H]1C[C@H](O)CCN1C3 | <10

System: A549
Experiment: Downregulation of CDK11 mRNA expression in human A549 cells by microarray analysis relative to control
Assay type: functional
Details: not given
In short: as §1

Row | SMILES | fold change (FC)
16 | COc1ccc2c3c(c4cc(OC)c(OC)cc4c2c1)C[C@H]1C[C@H](O)CCN1C3 | <10

System: A549
Experiment: Downregulation of PLAU mRNA expression in human A549 cells by microarray analysis relative to control
Assay type: functional
Details: not given
In short: as §1

Row | SMILES | fold change (FC)
17 | COc1ccc2c3c(c4cc(OC)c(OC)cc4c2c1)C[C@H]1C[C@H](O)CCN1C3 | <10

System: A549
Experiment: Cytotoxicity against human A549 cells assessed as effect on cell morphology at 60 nM after 48 hrs by inverted phase-contrast microscopy
Assay type: functional, cell-based
Details: not given
In short: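 A549 cells exposed to a rising concentration series for 48 h, including 60 nM. Cells were viewed under an inverted phase-contrast microscope and photographed, and cell number and morphology were scored by eye.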

Row | SMILES | Activity
18 | COc1ccc2c3c(c4cc(OC)c(OC)cc4c2c1)C[C@H]1C[C@H](O)CCN1C3 | inactive

System: A549
Experiment: Downregulation of HSP90 mRNA expression in human A549 cells by microarray analysis relative to control
Assay type: functional
Details: not given
In short: as §1

Row | SMILES | fold change (FC)
19 | COc1ccc2c3c(c4cc(OC)c(OC)cc4c2c1)C[C@H]1C[C@H](O)CCN1C3 | <10

System: A549
Experiment: Downregulation of VTI1B mRNA expression in human A549 cells by microarray analysis relative to control
Assay type: functional
Details: not given
In short: as §1

Row | SMILES | fold change (FC)
20 | COc1ccc2c3c(c4cc(OC)c(OC)cc4c2c1)C[C@H]1C[C@H](O)CCN1C3 | <10

System: MRC5
Experiment: Cytotoxicity against human MRC5 cells assessed as cell viability after 48 hrs by SRB assay
Assay type: functional, cell-based
Details: MRC5, 48 h

Row | SMILES | IC50 [nM]
21 | COc1ccc2c3c(c4cc(OC)c(OC)cc4c2c1)C[C@H]1C[C@H](O)CCN1C3 | 98

System: not listed separately
Experiment: Cytotoxicity against human KBVIN cells overexpressing P-gp after 2 hrs by methylene blue staining-based spectrophotometric analysis
Assay type: functional, cell-based
Details: not given

Row | SMILES | IC50 [nM]
22 | COc1ccc2c3c(c4cc(OC)c(OC)cc4c2c1)C[C@H]1C[C@H](O)CCN1C3 | 25
